Assay results: ChEMBL document CHEMBL3351774, “Inhibitory activities of propolis and its promising component, caffeic acid phenethyl ester, against amyloidogenesis of human transthyretin” (J Med Chem, 2014)
The source made the active and inactive calls. No cut-off for these calls is given here.

Legend:
[1] = system: Transthyretin (Homo sapiens), P02766 [V50M]; assay: Competitive binding to TTR V30M mutant (unknown origin) expressed in Escherichia coli at 1 to 80 uM by fluorescence assay
Procedure, shortened: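 Thioflavin T competition check: preformed V30M fibrils (10 μM V30M with 66.8 μM thioflavin T, 37 °C, 72 h) were mixed with compounds at 0−80 μM final, with 20 μM thioflavin T and 200 mM Tris-HCl pH 8.0 final. Emission 460−700 nm was recorded with excitation at 440 nm.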

Transthyretin [2] = target: Transthyretin (Homo sapiens, UniProt P02766, V50M); assay: (§1) Inhibition of TTR V30M mutant (unknown origin) expressed in Escherichia coli assessed as inhibition of amyloid fibril formation by fluorescence assay
Procedure, shortened: (§2)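 Compounds were tested at 2.5−80 μM with at least four concentrations. EC50 came from a four-parameter logistic least-squares fit. Standard deviations and p values were taken from triplicate experiments.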

[3] = system: Transthyretin (Homo sapiens), P02766 [V50M]; assay: Inhibition of acid-mediated dissociation of TTR V30M mutant (unknown origin) expressed in Escherichia coli after 30 mins by SDS-PAGE
Procedure, shortened: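 V30M in 20 mM Tris-Cl pH 8.0, 150 mM NaCl was preincubated with compound (ethanol stock) for 30 min at room temperature. Four volumes of 0.1 M sodium acetate pH 4.5 were then added, and the sample was held at 310 K for 8 days (7.3 μM protein; compound 7.3 or 36.5 μM final). Glutaraldehyde cross-linking ran 5 min and was stopped with borohydride. Bands were resolved by 15% SDS-PAGE and silver-stained.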

[4] = system: Transthyretin (Homo sapiens), P02766 [V50M]; assay: Inhibition of TTR V30M mutant (unknown origin) expressed in Escherichia coli assessed as inhibition of amyloid fibril formation at 20 uM by fluorescence assay
Procedure, shortened: as §2, with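 “Acid-mediated aggregation of 10 μM Ni-NTA-purified V30M, read by thioflavin T fluorescence at 484 nm (excitation 440 nm). Compounds” for “Compounds”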

[5] = system: Transthyretin (Homo sapiens), P02766 [V50M]; assay: Displacement of ANS from TTR V30M mutant (unknown origin) expressed in Escherichia coli at 1 to 50 uM after 5 mins by fluorescence assay
Procedure, shortened: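 ANS displacement on 2 μM Ni-NTA-purified V30M in 50 mM Tris-HCl pH 7.4, 150 mM NaCl at 298 K. ANS and compound were added in sequence, stirred and equilibrated 5 min. Dilution stayed below 0.4%. Emission 400−540 nm was read with excitation at 280 nm.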

[6] = system: Transthyretin (Homo sapiens), P02766 [V50M]; assay: Inhibition of TTR V30M mutant (unknown origin) expressed in Escherichia coli assessed as inhibition of amyloid fibril formation at 10 uM by fluorescence assay
Procedure, shortened: as §2, with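 “Acid-mediated aggregation of 10 μM Ni-NTA-purified V30M, read by thioflavin T fluorescence at 484 nm (excitation 440 nm). Compounds” for “Compounds”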

[7] = system: Transthyretin (Homo sapiens), P02766 [V50M]; assay: Inhibition of TTR V30M mutant (unknown origin) expressed in Escherichia coli assessed as inhibition of amyloid fibril formation at 40 uM by fluorescence assay
Procedure, shortened: as §2, with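 “Acid-mediated aggregation of 10 μM Ni-NTA-purified V30M, read by thioflavin T fluorescence at 484 nm (excitation 440 nm). Compounds” for “Compounds”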

[8] = system: Transthyretin (Homo sapiens), P02766 [V50M]; assay: Inhibition of TTR V30M mutant (unknown origin) expressed in Escherichia coli assessed as inhibition of amyloid fibril formation at 80 uM by fluorescence assay
Procedure, shortened: as §2, with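 “Acid-mediated aggregation of 10 μM Ni-NTA-purified V30M, read by thioflavin T fluorescence at 484 nm (excitation 440 nm). Compounds” for “Compounds”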

[9] = system: Transthyretin (Homo sapiens), P02766 [V50M]; assay: Inhibition of TTR V30M mutant (unknown origin) expressed in Escherichia coli assessed as inhibition of amyloid fibril formation at 5 uM by fluorescence assay
Procedure, shortened: as §2, with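 “Acid-mediated aggregation of 10 μM Ni-NTA-purified V30M, read by thioflavin T fluorescence at 484 nm (excitation 440 nm). Compounds” for “Compounds”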

[10] = system: Transthyretin (Homo sapiens), P02766 [V50M]; assay: as §1; procedure, shortened: as §2
Transthyretin [11] = target: Transthyretin (Homo sapiens, UniProt P02766, I104T); assay: Inhibition of TTR I84T mutant (unknown origin) expressed in Escherichia coli assessed as inhibition of amyloid fibril formation by fluorescence assay
Transthyretin [12] = target: Transthyretin (Homo sapiens, UniProt P02766, L75P); assay: Inhibition of TTR L55P mutant (unknown origin) expressed in Escherichia coli assessed as inhibition of amyloid fibril formation by fluorescence assay

SMILES: COc1ccc(/C=C/C(=O)OCCc2ccccc2)cc1O
- Activity [1]: inactive
- EC50 (Transthyretin [2]; read-out: EC50): 11 µM

SMILES: COc1ccc(/C=C/C(=O)OCCc2ccccc2)cc1OC
- Activity [1]: inactive
- EC50 (Transthyretin [2]; read-out: EC50): 58 µM

SMILES: COc1cc(/C=C/C(=O)OCCc2ccccc2)ccc1O
- Activity [1]: inactive
- inhibition [3]: Dose-dependent effect
- EC50 (Transthyretin [2]; read-out: EC50): 7.9 µM
- inhibition [4]: < 20%
- Activity [5]: Active

SMILES: COc1ccc(CC(C)C(C)Cc2ccc(OC)c(OC)c2)cc1OC (stereo not drawn)
- EC50 (Transthyretin [2]): Not Active
- inhibition [4]: < 20%

SMILES: CCCCCCCCOC(=O)/C=C/c1ccc(O)c(O)c1
- inhibition [6]: 44%
- inhibition [4]: 47%
- inhibition [7]: 49%
- inhibition [8]: 53%
- inhibition [9]: 27%

SMILES: COc1cc(CNC(=O)CCCC/C=C/C(C)C)ccc1O
- inhibition [4]: < 20%

SMILES: COc1cc(C[C@H]2COC(=O)[C@@H]2Cc2ccc(O)c(OC)c2)ccc1O
- inhibition [4]: < 12%

SMILES: O=C(/C=C/c1ccc(O)c(O)c1)O[C@@H]1C[C@](O)(C(=O)O)C[C@@H](O)[C@H]1O
- inhibition [10]: inactive

SMILES: O=C(/C=C/c1ccccc1)OCCc1ccccc1
- inhibition [10]: inactive

SMILES: O=C(O)c1cc(-c2ccc(F)cc2F)ccc1O
- inhibition [4]: < 20%

SMILES: O=C1OC[C@H](Cc2cccc(O)c2)[C@H]1Cc1cccc(O)c1
- inhibition [4]: < 20%

SMILES: OC[C@H](Cc1cccc(O)c1)[C@H](CO)Cc1cccc(O)c1
- inhibition [4]: < 20%

SMILES: c1cc2c(cc1[C@H]1OC[C@H]3[C@@H]1CO[C@@H]3c1ccc3c(c1)OCO3)OCO2
- inhibition [4]: < 20%

SMILES: O=C(/C=C/c1ccc(O)c(O)c1)OCc1ccccc1 [BENZYL CAFFEATE]
- Activity [1]: Active
- EC50 (Transthyretin [2]; read-out: EC50): 16 µM

SMILES: O=C(/C=C/c1ccc(O)c(O)c1)OCCc1ccccc1 [CAFFEIC ACID PHENETHYL ESTER]
- Activity [1]: inactive
- EC50 (Transthyretin [2]; read-out: EC50): 8.6 µM
- inhibition [4]: < 20%
- Activity [5]: Active

SMILES: O=C(O)/C=C/c1ccc(O)c(O)c1 [CAFFEIC ACID]
- Activity [1]: inactive
- EC50 (Transthyretin [2]; read-out: EC50): 97 µM

SMILES: COc1cc(CC(C)C(C)Cc2ccc(O)c(OC)c2)ccc1O (stereo not drawn) [DIHYDROGUAIARETIC ACID]
- Activity [1]: inactive
- EC50 (Transthyretin [2]; read-out: EC50): 6.3 µM
- inhibition [4]: < 20%
- Activity [5]: Active

SMILES: CCOC(=O)/C=C/c1ccc(O)c(O)c1 [ETHYL CAFFEATE]
- Activity [1]: inactive
- EC50 (Transthyretin [2]; read-out: EC50): 23 µM
- inhibition [4]: < 20%
- Activity [5]: Active

SMILES: COC(=O)/C=C/c1ccc(O)c(O)c1 [METHYLCAFFEATE]
- Activity [1]: inactive
- EC50 (Transthyretin [2]; read-out: EC50): 67 µM

SMILES: CC(Cc1ccc(O)c(O)c1)C(C)Cc1ccc(O)c(O)c1 (stereo not drawn) [NORDIHYDROGUAIARETIC ACID]
- Activity [1]: inactive
- EC50 (Transthyretin [11]): 8.5 µM
- EC50 (Transthyretin [2]; read-out: EC50): 7.3 µM
- EC50 (Transthyretin [12]): 12.6 µM
- inhibition [4]: < 20%
- Activity [5]: Active

SMILES: CC(C)=CCOC(=O)/C=C/c1ccc(O)c(O)c1 [PRENYL CAFFEATE]
- Activity [1]: inactive
- EC50 (Transthyretin [2]; read-out: EC50): 21 µM
- inhibition [4]: < 20%

SMILES: O=C(/C=C/c1ccc(O)c(O)c1)O[C@H](Cc1ccc(O)c(O)c1)C(=O)O [ROSMARINIC ACID]
- Activity [1]: inactive
- EC50 (Transthyretin [2]; read-out: EC50): 8.6 µM
